Each structure is given as a SMILES string. Activity calls are given as the source filed them. No cut-off for these calls is given here.

Experiment [1] addresses T1, Human immunodeficiency virus type 1 protease (Human immunodeficiency virus 1, UniProt Q72874). Nature of the experiment: Binding affinity was evaluated on HIV Protease enzyme; not active. The gist of the method: (§1)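 Cleavage products were separated by anion-exchange HPLC and the product quantified by fluorescence. Each compound was assayed at least twice and the mean reported; assay SD <±40%.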

The target in experiment [2] is T1, Human immunodeficiency virus type 1 protease. Nature of the experiment: Binding affinity was evaluated with recombinant single chain dimeric HIV protease enzyme with a fluorescent substrate; not active. The method in brief:
as §1

Another experiment deals with T-cell. Briefly: The concentration of the antiviral compound required to inhibit HIV RNA synthesis by 90%. viral RNA was quantified by sandwich hybridization assay; not active. The experiment is classed as functional, cell-based. The gist of the method: (§2)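 Susceptible T-cell lines grown in individual microtiter wells were infected with HIV. Cell-associated viral RNA was measured by RNA hybridization 3 days after infection. […] Assay SD was <±37%. Cytotoxicity was scored separately by tetrazolium dye metabolism, because RNA assay results are valid only at non-cytotoxic doses.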

For experiment [3], the target named is T1, Human immunodeficiency virus type 1 protease. Briefly: Binding affinity for HIV-1 protease. The method in brief:
as §1

Experiment [4] has the same target. Nature of the experiment: Inhibitory activity against HIV-1 protease. The method in brief:
as §1

Experiment [5] relates to Human immunodeficiency virus 1. Briefly: The concentration required to inhibit HIV-1 RNA synthesis by 90%. Viral RNA quantified by a sandwich hybridization assay. The format is functional. The note with it: Human immunodeficiency virus 1. The gist of the method:
as §2

Take `CC1(C)O[C@@H]2[C@@H](O1)[C@@H](Cc1ccccc1)N(Cc1cccc(C(=O)O)c1)C(=O)N(Cc1cccc(C(=O)O)c1)[C@@H]2Cc1ccccc1`: the Ki result in experiment [1] and in experiment [2] was “Not Active” each time. Moreover, the IC90 result with T-cell was “inactive”.

On to `CC1(C)O[C@@H]2[C@@H](O1)[C@@H](Cc1ccccc1)N(Cc1cccc(C#N)c1)C(=O)N(Cc1cccc(C#N)c1)[C@@H]2Cc1ccccc1`, for which the Ki result in experiment [1] and in experiment [2] was “Not Active” throughout. Besides, the IC90 entry with T-cell was “inactive”.

For the compound `COC(=O)c1cccc(CN2C(=O)N(Cc3cccc(C(=O)OC)c3)[C@H](Cc3ccccc3)[C@@H]3OC(C)(C)O[C@H]3[C@H]2Cc2ccccc2)c1`, the Ki result in experiment [1] and in experiment [2] was “Not Active” in each case. Further, the IC90 result in the experiment on T-cell is “inactive”.

Regarding `O=C(Nc1cnccn1)c1cccc(CN2C(=O)N(Cc3cccc(C(=O)Nc4cnccn4)c3)[C@H](Cc3ccccc3)[C@H](O)[C@@H](O)[C@H]2Cc2ccccc2)c1`, the Ki in experiment [3] worked out at 20 pM; in experiment [4], 18 pM. In experiment [5], this compound returned an IC90 of 3500 pM.

On to `NC(=O)c1cccc(CN2C(=O)N(Cc3cccc(C(N)=O)c3)[C@H](Cc3ccccc3)[C@H](O)[C@@H](O)[C@H]2Cc2ccccc2)c1`, for which the Ki in experiment [3] came to 60 pM; in experiment [4], 39 pM. In addition, in experiment [5], the IC90 stood at 709000 pM.

For the compound `O=C(Nc1ccc(C(F)(F)F)cn1)c1cccc(CN2C(=O)N(Cc3cccc(C(=O)Nc4ccc(C(F)(F)F)cn4)c3)[C@H](Cc3ccccc3)[C@H](O)[C@@H](O)[C@H]2Cc2ccccc2)c1`, the Ki in experiment [3] amounted to 90 pM; in experiment [4], 85 pM. The IC90 in experiment [5] stood at 63400 pM.

In general, Ki refers to the equilibrium dissociation constant of an inhibitor or competing ligand from its target. What is called IC90 is the concentration at which the effect reaches the 90% level.
